In article PMC7385434 (Science Advances, 2020):
Each block holds one compound with its values, some of them ahead of it.

Tests used:
[1] = tested on: tumor growth; details: sunitinib at a dose of 8.75 mg/kg; cited from earlier work
[2] = tested on: MDA-MB-231 tumor; test: In vivo and ex vivo fluorescence imaging of tumor accumulation and retention; parameters: species or system mouse; details: 200 μM, n = 3
In short: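 MDA-MB-231-bearing BALB/c nude mice received test nanoparticles (200 μl, 200 μM) i.v.; peptide-only NPs and PBS served as controls. Whole-body fluorescence (ex 500 nm, em 520 nm) was imaged at 4, 12, 24, 48 and 72 h. At 72 h, heart, liver, spleen, lung, kidney and tumor were excised for ex vivo fluorescence imaging. Groups had three to four mice.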

[3] = tested on: HUVECs; test: CCK-8 cytotoxicity assay, HUVECs; format: cell-based, human; details: CCK-8, 24 hours, 10-80 μM, n = 4
[4] = Safety: body weight and H&E of normal tissues during therapy; format: in vivo, mouse
In short: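 MDA-MB-231-bearing mice were randomized into three groups of three to four. They received test nanoparticles i.v. (200 μl, 200 μM; 2.4 mg/kg) every other day, with peptide-only NPs and PBS as controls. Body weight and tumor volume were recorded every other day. Normal tissues were fixed overnight in 4% paraformaldehyde/PBS, paraffin-embedded, sectioned, H&E-stained and examined by light microscopy.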

[5] = tested on: MCF-7 cells; test: CCK-8 cytotoxicity assay, MCF-7 cells; format: cell-based, human; details: CCK-8, 24 hours, 10-80 μM, n = 4
[6] = tested on: MDA-MB-231 xenografted tumor; test: Blood oxygen saturation; format: in vivo, mouse; details: 4 hours after i.v. injection, 200 μl, 200 μM; n = 30 slices
In short: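 MDA-MB-231 tumor-bearing BALB/c mice were anesthetized with isoflurane in a glass box. Test nanoparticles (200 μl, 200 μM) were given i.v.; peptide-only NPs and PBS (200 μl) served as controls. Multispectral optoacoustic tomography read Hb at 715 nm and HbO2 at 850 nm before and 4 h after injection. 3D maps were built from 30 2D slices at 0.1 mm steps. Data are means ± SD; unpaired two-tailed t test.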

[7] = Safety for blood circulation: platelet activity, thrombin, platelet numbers; format: in vivo, mouse; details: tumor-bearing mice, i.v. 200 μl, 200 μM, up to 5 days
In short: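 Tumor-bearing mice received test nanoparticles (200 μl, 200 μM) i.v. Blood was drawn into 3.8% sodium citrate at 0, 1, 4, 24 and 120 h. Platelet-rich plasma was obtained by mixing blood with an equal volume of 2% paraformaldehyde in PBS for 30 min, then centrifuging at 1000 rpm for 10 min. P-selectin was measured by flow cytometry after 30 min with FITC anti-P-selectin mAb. Thrombin was measured by ELISA; platelet counts by flow cytometry.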

[8] = Particle size and morphology by TEM and DLS; format: physicochemical
In short: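 Nanoparticles were formed by quick injection of a 4.0 mM DMSO peptide stock into water (0.5:99.5 v/v), giving 20 μM. They were incubated with CD105 (0.25 μg/ml) for 0, 4 and 8 h, with BSA or no protein as controls. TEM: drops sat on copper mesh 15 min, were blotted, stained 15 min with uranyl acetate, water-washed, air-dried and imaged at 200 kV. DLS was run at 0 and 8 h.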

[9] = in vivo fluorescence at 4, 12, 24, 48, 72 hours after i.v. 200 μl

Compound: CCN(CC)CCNC(=O)c1c(C)[nH]c(/C=C2\C(=O)Nc3ccc(F)cc32)c1C [sunitinib]
tumor growth inhibition [1]: 32%

tumor fluorescence at 72 hours ([2]; in vivo fluorescence after i.v. 200 μl): almost disappeared
Compound: BP-AHKHVHHVPVRL [BA NPs]

Compound: BP-FFVLK-AHKHVHHVPVRL [pNPs]
concentration showing good biocompatibility (cell viability) [3]: below 50 μM | persistence of fluorescence in tumor [2, 9]: 72 h | time up to which artificial clots continuously accumulated in tumor [2, 9]: 24 h | acute systemic toxicity by body weight ([4]; i.v. 200 μM, 200 μl every other day, body weight every other day): did not induce acute systematic toxicity | cell necrosis in other (non-tumor) tissues, H&E ([4]; tissues harvested 15 d after treatment): not observed | concentration showing good biocompatibility (cell viability) [5]: below 50 μM | decrease in sO2 in tumors compared with before injection [6]: 33.8% | change in plasma thrombin generation ([7]; ELISA): did not induce obvious changes | change in circulating platelet numbers ([7]; flow cytometry): did not induce obvious changes | change in platelet activity (P-selectin-positive platelets) ([7]; flow cytometry): did not induce obvious changes | size during incubation with CD105 (TEM) ([8]; 20 μM with CD105 0.25 μg/ml in water, pNPs at start, apNFs at 4 hours): 30.6 ± 7.1 nm | size by DLS before incubation with CD105 ([8]; 20 μM, 0 hours, multidisperse after CD105 incubation 8 hours): 31.6 nm | diameter (TEM and DLS) ([8]; 20 μM, H2O:DMSO = 99.5:0.5 v/v, freshly prepared): 23.1 ± 5.8 nm | stability of nanoparticles in water ([8]; 20 μM, water with 0.5% DMSO, without CD105, 0 and 8 h, CD, FT-IR, TEM): stable | diameter after incubation with BSA in place of CD105 ([8]; bovine serum albumin replacing CD105, remained particulate): 29.5 ± 5.3 nm
